# Compound activity from PubChem BioAssay.
# Compounds with a hit are over-represented: about 2.6% of the library has one in this group of screens.
# SENP7 inh – blocks the human protease SENP7. Q9BQF6. recombinant SENP7, Z-RLRGG-aminoluciferin luminescence, 40 min. inhibition, % at 5 µM. actives 1.5% (n = 330,000). AID 434973;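 active = inhibition above about 50% at the single test dose, limit read from the data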
# Target sequence (Q9BQF6 706-1050 limits assumed): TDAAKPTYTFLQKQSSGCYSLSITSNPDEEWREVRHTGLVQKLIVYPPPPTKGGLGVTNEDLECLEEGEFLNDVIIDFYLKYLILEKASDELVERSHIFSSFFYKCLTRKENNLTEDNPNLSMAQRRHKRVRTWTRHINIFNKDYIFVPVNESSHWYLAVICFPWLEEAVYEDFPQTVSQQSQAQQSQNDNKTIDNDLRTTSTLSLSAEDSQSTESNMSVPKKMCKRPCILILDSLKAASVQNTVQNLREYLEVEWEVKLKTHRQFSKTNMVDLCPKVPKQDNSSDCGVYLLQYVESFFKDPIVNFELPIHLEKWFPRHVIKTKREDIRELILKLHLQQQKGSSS
# SENP8 block-1 – blocks human SENP8 cleavage of Nedd8 substrate; Q96LD8; recombinant SENP8, Nedd8 substrate fluorescence; inhibition, % at 20 µM; actives 0.64% (n = 360,000); in the data active = inhibition mostly above about 40%, no sharp cut-off; inactive = mostly below about 27%
# Target sequence (Q96LD8 whole entry, looked up): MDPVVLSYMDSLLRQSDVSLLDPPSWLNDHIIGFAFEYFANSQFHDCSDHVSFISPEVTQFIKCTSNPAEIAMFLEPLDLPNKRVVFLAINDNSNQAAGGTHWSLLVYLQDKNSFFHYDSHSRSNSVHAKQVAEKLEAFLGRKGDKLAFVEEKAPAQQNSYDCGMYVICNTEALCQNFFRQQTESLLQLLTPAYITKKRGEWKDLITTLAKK
# SENP8 block-2 – inhibitors of human SENP8 protease. inhibition, % at 10 µM. actives 1.2% (n = 330,000). purified SENP8, Z-RLRGG-aminoluciferin cleavage, luminescence; in the data active = inhibition above about 50%
# Platelet DG rel – modulates dense granule release in human platelets; human platelet-rich plasma, SFLLRN dense granule ATP release, luminescence; inhibition, %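 (compounds screened at 7.5 µM in platelet-rich plasma)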; actives 0.22% (n = 300,000);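 active = mean replicate score, as percent of positive control, at or above 50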
# SENP1 FRET inh – blocks the human SENP1 SUMO protease catalytic domain; inhibition, % at 10 µM; actives 0.21% (n = 360,000); recombinant SENP1 catalytic domain, CyPet-SUMO1-YPet FRET cleavage; Q9P0U3;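 active = inhibition at least 30% at 10 µM, raw YFP signal under a set limit, fluorescence ratio 0.5 to 1.5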
#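 Test system: hSENP1 catalytic domain, recombinant; Amount: 20 pM final SENP1 enzyme; Medium: Tris pH 8 buffer plus EDTA, NaCl, BME, BSA, NP40, catalase; Schedule: 50 min enzyme reaction, room temperature, light-protected; Technique: FRET fluorescence in CFP and YFP emission channels; Controls: no-enzyme wells low, DMSO-plus-enzyme wells high control.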
# SENP6 block – inhibitors of human SENP6 protease | Q9GZR1 | Recombinant SENP6 catalytic domain, aminoluciferin luminescence | inhibition, % at 10 µM | actives 1.8% (n = 330,000) | AID 2599;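 active = inhibition above about 50% at the single tested dose, limit read from the data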
# A number is an active result; - = inactive; . = not tested or not shown.
SMILES,SENP7 inh,SENP8 block-1,SENP8 block-2,Platelet DG rel,SENP1 FRET inh,SENP6 block
COc1ccc(NC(=O)c2ccc(NC(=O)c3cccnc3)cc2)cc1,.,-,.,.,-,.
O=C(N/N=C/c1ccc(OCc2ccccc2)cc1)c1ccncc1,-,-,-,-,-,-
COc1cccc2cc(-c3ccccc3)c(=O)oc12,75,-,66,-,-,-
O=C(C(Cc1ccccc1)n1cccc1)N1CCN(c2ncccn2)CC1 (stereo unspecified),-,-,-,50,-,-
CS(=O)(=O)c1ccccc1-c1csc(N2CCC(C(N)=O)CC2)n1,-,.,-,.,.,-
CN(C)Cc1cc(O)c(CN(C)C)cc1O,-,55,-,-,32,-
COc1ccc(Cl)cc1NS(=O)(=O)c1cccc(C(=O)NC2CC2)c1,-,-,-,.,-,-
Cc1cccc2nc(COc3ccc4ccccc4c3Br)cn12,-,-,-,-,-,56.8
C=CCN1C(=O)C2(NNc3ccccc3O2)c2ccccc21 (stereo unspecified),-,-,-,-,81,-
O=C(Nc1cccc(Cl)c1)N1CCCCCC1,-,-,-,-,-,-
Cc1ccc(C(=O)Nc2cnc3ccccc3c2)cc1,98,-,94,.,-,97
Cn1c(O)c(N=Nc2ccccc2)c2ccccc21,-,-,-,-,-,-
COc1ccc(-n2nc3c(N4CCC(C(=O)N5CCC(C)CC5)CC4)nnc(C)c3c2C)cc1,-,-,-,-,68.0,-
O=C(N=Nc1c(O)n(Cc2ccccc2)c2ccccc12)c1ccncc1,-,42.1,-,-,-,-
O=Cc1cn(CC(=O)N2CCCCC2)c2ccccc12,-,-,-,-,-,-
C/C(CCc1ccc2c(c1)OCO2)=N\NC(=O)c1ccccc1Br,-,-,-,-,-,-
Cc1ccc(-c2cn(-c3ccccc3)c(=S)[nH]2)cc1C,87,-,66,-,-,81
Cc1[nH]n(-c2ccc([N+](=O)[O-])cc2)c(=O)c1C=NCCc1c[nH]c2ccccc12,-,-,-,-,-,-
Nc1nc(Br)c2c(F)cccc2c1-c1ccccc1,-,-,-,-,-,-
COC(=O)c1sc(S(=O)(=O)NC(Cc2ccccc2)C(=O)O)c(C(=O)OC)c1C (stereo unspecified),-,-,-,.,-,-
COc1cc([N+](=O)[O-])cc(/C=C2/SC(=S)N(Cc3ccccc3)C2=O)c1O,.,-,.,-,79,.
Cc1nc(-c2ccc3c(c2)OCO3)cs1,-,-,-,-,-,-
COc1ccc(/C=C2/SC(=S)N(CCC(=O)N3CCN(C)CC3)C2=O)cc1,-,36.8,-,-,-,-
C/C(=N\Nc1cccc2cccnc12)c1ccc[nH]1,57.4,-,74.5,-,-,-
CC(C)C(=O)Nc1nnc(CSCc2ccccc2F)s1,-,-,-,-,-,-
SMILES,SENP7 inh,SENP8 block-1,SENP8 block-2,Platelet DG rel,SENP1 FRET inh,SENP6 block
Oc1ccccc1N=N/C(=N/Nc1ccccc1O)c1ccccc1,-,-,-,-,-,-
COc1cc([N+](=O)[O-])cc(/C=N/NC(=O)c2ccc(C)nc2)c1O,77,-,58,-,-,75
Cc1nc(-c2ccc(Br)cc2)ccc1C(=O)O,-,-,-,-,-,75
CC1CC(=O)Nc2ccc([N+](=O)[O-])cc2N1C (stereo unspecified),-,-,-,-,-,-
O=C(N=Nc1ccc(NOC(=O)c2ccccc2Br)cc1)c1ccccc1O,63.0,.,86.4,-,.,91.4
Oc1ccc2c(c1)OCC1(O)Cc3cc(O)c(O)cc3C21 (stereo unspecified),.,-,.,.,31,.
O=[N+]([O-])c1ccc(Cl)c2c1C1C=CCC1C(c1ccccn1)N2 (stereo unspecified),-,42.5,-,-,-,-
CC1=C(C(=O)OC(C)C)C2(O)C(=O)c3ccccc3C2(O)N1 (stereo unspecified),-,-,-,-,-,-
O=C(NCc1cccc(Br)c1)c1cc(-c2ccccc2)nn1CC1CC(c2cccc([N+](=O)[O-])c2)=NO1 (stereo unspecified),-,-,-,-,-,-
COc1cc(/C=C2/SC(=S)N(Cc3ccccc3)C2=O)ccc1OS(C)(=O)=O,-,-,-,-,-,-
O=C(Cc1ccccc1)NC1(O)C(=O)c2ccccc2C1=O,-,50,-,-,-,-
C=CCNc1nc2cc(-c3cccc(Cl)c3)sc2c(=O)n1C,.,-,.,.,-,.
CNC1=C(N(C(C)=O)c2ccc(Br)cc2)C(=O)c2ccccc2C1=O,.,84.5,.,-,-,.
CC(C)[C@@H](C(=O)NC1CCN(Cc2ccccc2)CC1)N1C(=O)N2CCc3c([nH]c4ccccc34)[C@@]2(C)C1=O,-,-,-,-,-,-
CCOc1cc(/C=C2\SC(=S)N(NS(=O)(=O)c3ccc(C)cc3)C2=O)ccc1O,-,-,-,-,83,-
O=S(=O)(c1ccccc1S(=O)(=O)N1CCCCC1)N1CCCCC1,-,-,-,-,-,-
O=S(=O)(c1ccc(Br)cc1)c1nc(-c2ccco2)oc1NCCCn1ccnc1,-,-,-,.,-,-
O=C(Nc1cccc(NC(=O)c2cccc(F)c2)n1)c1cccc(F)c1,-,-,-,-,-,-
O=C(NCc1ccccc1Cl)c1ccc2nc([C@@H]3O[C@H](CO)[C@@H](O)[C@H]3O)[nH]c2c1,.,-,.,.,-,.
C/C(=N\NC(=O)c1ccc(Cl)cc1)c1ccccn1,-,-,-,-,-,-
COc1ccc(/C=C2\SC(=S)N(CCC(=O)N3CCCCC3)C2=O)cc1,-,-,-,-,-,-
CC1=CC(=C2C(=O)c3ccccc3C2=O)C=C(C)O1,-,-,-,-,-,-
COc1ccc2c(c1OC)C(=O)OC2Nc1nc(-c2cc3cc(Br)ccc3oc2=O)cs1 (stereo unspecified),90.9,-,90.9,-,-,94.6
CC1CCCN(C2=C(NS(=O)(=O)c3ccc(Cl)cc3)C(=O)c3ccccc3C2=O)C1 (stereo unspecified),-,60,-,-,-,-
Nc1[nH]n2c(=O)cc(-c3ccccc3)nc2c1N=Nc1ccc(S(N)(=O)=O)cc1,-,59.9,-,-,-,-
SMILES,SENP7 inh,SENP8 block-1,SENP8 block-2,Platelet DG rel,SENP1 FRET inh,SENP6 block
CC(=O)N[C@H]1[C@H]([C@H](O)[C@H](O)CO)O[C@](O)(C(=O)O)C[C@@H]1O,.,-,.,.,-,.
COC(=O)Cc1c(C(=O)OC)nnn1-c1ccc(OC(F)(F)F)cc1,-,-,-,-,-,-
CCOc1ccc2c(c1)-c1c(ssc1=S)C(C)(C)N2C,-,46.7,-,-,-,-
Cc1cccc(CCNC(=O)CNS(=O)(=O)c2ccc3nc(C)sc3c2)c1,-,-,-,-,-,-
CN1CCS/C1=C\C=C1/SC(=S)N(CC(=O)O)C1=O,.,-,.,-,68,.
COc1ccc(-c2ccc(/C=C3\C(=O)N(c4ccccc4)N=C3c3ccccc3)o2)c([N+](=O)[O-])c1,-,46,-,-,-,-
